Measured values from PubChem BioAssay AID624080 (The Scripps Research Institute Molecular Screening Center, 2012).
Where “and” joins values, the source holds several entries; their conditions need not be identical. Equal values may be shown once. Calls of active or inactive are those of the source.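 How the source made its calls: active means compound whose MIC, giving a fourfold drop in bacterial growth, is 10 µM or lower; inactive means the rest.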

Key:
[1] = growth inhibition synergy with imipenem, VIM-2 bacteria – clinical strain PA641, MIC, late-stage follow-up (AID 624080); conditions: VIM-2 P. aeruginosa PA641 growth with imipenem, OD590; measured here: max imipenem fold potentiation; stronger effect = higher value
Outline: (§1)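 Buffer or medium: cation-adjusted Mueller-Hinton broth / Doses: compound two-fold series, checkerboard format / Incubation: ≥18 h at 37 °C, aerobic / Measured by: turbidity by absorbance at 590 nm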

[2] = tested on: VIM-2 P. aeruginosa PA641 growth with imipenem, OD590; assay: as above
Outline: as §1

| SMILES | fold potentiation [1] | MIC [2] |
| --- | --- | --- |
| CC(=O)N1CCN(NC(=O)CN2C(=O)/C(=C/c3c(Cl)cccc3Cl)SC2=S)CC1 | 2 | > 50 µM (inactive) |
| O=C(CN1C(=O)/C(=C/c2c(Cl)cccc2Cl)SC1=S)NN1CCN(Cc2ccccc2)CC1 | – | > 50 µM (inactive) |
| O=C(CN1C(=O)/C(=C/c2c(Cl)cccc2Cl)SC1=S)NN1CCN(C(=O)c2ccccc2)CC1 | – | > 50 µM (inactive) |
| O=C(CN1C(=O)/C(=C/c2c(Cl)ccc(Cl)c2Cl)SC1=S)NN1CCNCC1 | 2 | > 50 µM (inactive) |
| CC(C)(C)OC(=O)N1CCN(NC(=O)CN2C(=O)/C(=C/c3c(Cl)cccc3Cl)SC2=S)CC1 | – | > 100 µM (inactive) |
| CN1CCN(C(=O)CN2C(=O)/C(=C/c3c(Cl)ccc(Cl)c3Cl)SC2=S)CC1 | 4 | > 50 µM (inactive) |
| O=C(CN1C(=O)/C(=C/c2c(Cl)cccc2Cl)SC1=S)NN1CCCCC1 | – | > 100 µM (inactive) |
| CN1CCN(NC(=O)CN2C(=O)/C(=C/c3c(F)cccc3Cl)SC2=S)CC1 | – | > 50 µM (inactive) |
| O=C(CN1C(=O)/C(=C/c2c(Cl)cccc2Cl)SC1=S)NCc1ccccn1 | 2 | > 100 µM (inactive) |
| CN1CCN(NC(=O)CN2C(=O)/C(=C/c3c(Cl)ccc(C(F)(F)F)c3Cl)SC2=S)CC1 | 2 | > 50 µM (inactive) |
| CN1CCN(NC(=O)CN2C(=O)/C(=C/c3c(Cl)ccc(Cl)c3Cl)SC2=S)CC1 | 4 and 2 | > 50 µM (inactive) |
| CN1CCN(NC(=O)CN2C(=O)/C(=C/c3c(C(F)(F)F)ccc(Cl)c3Cl)SC2=S)CC1 | 4 | > 50 µM (inactive) |
| O=C(CN1C(=O)/C(=C/c2c(Cl)cccc2Cl)SC1=S)NN1CCNCC1 | 2 | > 50 µM (inactive) |
| CN1CCN(NC(=O)CN2C(=O)/C(=C/c3c(Cl)cccc3Cl)SC2=S)CC1 | 2 | > 100 µM (inactive) |
| O=C(O)CN1C(=O)/C(=C/c2c(Cl)cccc2Cl)SC1=S | – | > 100 µM (inactive) |
| O=C(CN1C(=O)/C(=C/c2c(Cl)ccc(Cl)c2Cl)SC1=S)NCc1ccccn1 | – | > 50 µM (inactive) |
| CN1CCN(NC(=O)CN2C(=O)/C(=C/c3c(F)cccc3C(F)(F)F)SC2=S)CC1 | – | > 50 µM (inactive) |
| CCN(CC)OC(=O)CN1C(=O)/C(=C/c2c(Cl)cccc2Cl)SC1=S | – | > 100 µM (inactive) |
| O=C(CN1C(=O)/C(=C/c2c(Cl)ccc(Cl)c2Cl)SC1=S)NN1CCCCC1 | – | > 50 µM (inactive) |
| CC(C)(C)OC(=O)N1CCN(NC(=O)CN2C(=O)/C(=C/c3c(Cl)ccc(Cl)c3Cl)SC2=S)CC1 | – | > 50 µM (inactive) |
